Compound activity from PubChem BioAssay.
Compounds with a hit are over-represented: about 2.6% of the library has one in this group of screens.
core dimer inh – inhibitors of HCV core protein dimerization, primary screen, biochemical, TR-FRET, high-throughput; TR-FRET GST/Flag-core106 dimerization, 1536-well; inhibition, % at 5 µM; actives 0.33% (n = 300,000);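 active = inhibition above the mean of all tested compounds plus 3 SD, set per screening campaign, cut at about 45% in these data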
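Assay system: Tagged HCV core106 pair (GST and Flag) | Buffer or medium: KF-containing HEPES buffer, pH 7.45, DTT, CHAPS, BSA | Also added: Eu donor and XL665 acceptor anti-tag antibodies | Dosing: One concentration, 5 µM, in 0.5% DMSO | Timing: 4 h at 22.5 °C | Technique: TR-FRET 671 and 617 nm emission | Repeats: Singlicate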
rCAG binder – binders of r(CAG) RNA repeats, primary screen, biochemical, fluorescence; r(CAG) RNA repeat, TO-PRO-1 dye displacement fluorescence; inhibition, % at 3 µM; actives 1.3% (n = 370,000);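 active = inhibition above the plate cutoff, the mean of all test compounds on that plate plus 3 SD, cut at about 35% in these data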;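 note: higher means more dye released from RNA so lower well fluorescence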
NadD block – inhibitors of S. aureus NadD, primary screen, biochemical, colorimetric, uHTS | Nicotinate-nucleotide adenylyltransferase NadD (Staphylococcus aureus N315) | AID 602399, 2012 | purified NadD enzyme, colorimetric absorbance read-out | inhibition, % at 20 µM | actives 0.78% (n = 360,000); in the data active = inhibition above about 26%
ABHD5 PLIN5 PPI – ABHD5-PLIN5 interaction inhibitors, primary screen, cell lysate, split luciferase complementation, luminescence. Split G. princeps luciferase complementation, 4 h. inhibition, % at 4 µM. actives 0.78% (n = 360,000). AID 602281, 2012;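 active = inhibition above the mean inhibition across every tested compound plus 3 SD, cut at about 22% in these data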
ABHD5 PLIN5 conf – ABHD5-PLIN5 interaction inhibitors, confirmation, biochemical, luminescence; shares compounds with ABHD5 PLIN5 PPI; inhibition, % at 4 µM; actives 67% (n = 2,200); AID 651612, 2012; in the data active = inhibition above about 23%
HNF4 counter – HNF4 dimerization inhibitors, counter-screen for ABHD5-PLIN5 interaction inhibitor project, biochemical, split-luciferase complementation, luminescence | shares compounds with ABHD5 PLIN5 PPI | inhibition, % at 4 µM | actives 77% (n = 2,200);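 active = mean inhibition across replicate wells exceeding the computed hit threshold, cut at about 13% in these data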;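 note: light from luciferase halves that rejoin when HNF4 fusion proteins dimerize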
Each line names hits and unclear results; the compound was inactive in the other large screens (follow-up assays come after a bar, where shown).

Cc1ccc(C(C[N+](=O)[O-])c2c(N)n(C)c(=O)n(C)c2=O)cc1 (centres undefined)	ABHD5 PLIN5 PPI 32 | ABHD5 PLIN5 conf 36 | HNF4 counter 44
CCCCc1c(Cc2ccccc2)ncn1CCc1ccccc1OC	none (no result: core dimer inh)
Cc1nc(NC(=O)c2ccccc2)sc1-c1csc(Nc2ccc(Cl)cc2Cl)n1	none (no result: rCAG binder, NadD block, ABHD5 PLIN5 PPI)
O=C(CNS(=O)(=O)c1cc2ccccc2s1)N1CCN(c2ccccn2)CC1	none (no result: core dimer inh, NadD block, ABHD5 PLIN5 PPI)
CCCNC(=O)Cn1sc2nc(C)cc(C)c2c1=O	ABHD5 PLIN5 PPI 45 | ABHD5 PLIN5 conf 30 | HNF4 counter 107
Cc1cccc(C)c1NC(=O)C(C1CC1)n1c(=O)c(-c2ccco2)nc2ccccc21 (centres undefined)	ABHD5 PLIN5 PPI 61 (no result: core dimer inh, NadD block) | ABHD5 PLIN5 conf 43 | HNF4 counter 25
CCOc1cc(/C=C2\CN(CC)C/C(=C\c3ccc(O)c(OCC)c3)C2=O)ccc1O	ABHD5 PLIN5 PPI 83 | ABHD5 PLIN5 conf 94 | HNF4 counter 81
O=c1c(Br)ccc(Br)cc1Br	ABHD5 PLIN5 PPI 84 (no result: core dimer inh) | ABHD5 PLIN5 conf 101 | HNF4 counter 111
Cc1ccc(C2NC(=O)c3[nH]nc(-c4ccccc4)c32)cc1 (centres undefined)	none (no result: core dimer inh, NadD block, ABHD5 PLIN5 PPI)
CC(C)(C)NC(=O)C(C1CC1)n1c(=O)c(-c2ccco2)nc2ccccc21 (centres undefined)	ABHD5 PLIN5 PPI 51 (no result: core dimer inh, NadD block) | ABHD5 PLIN5 conf 73 | HNF4 counter 23
CCOc1cc(/C=C/C(=O)c2ccc(OC)c(CN3CCOCC3)c2)cc(Br)c1O	ABHD5 PLIN5 PPI 23 | ABHD5 PLIN5 conf 30 | HNF4 counter 24
COc1cccc(S(=O)(=O)N(C)C[C@H]2OCc3cn(nn3)CCCC(=O)N([C@H](C)CO)C[C@@H]2C)c1	none (no result: core dimer inh)
O=C(CC(Nc1ccc(Cl)cc1Cl)C(=O)O)c1ccccc1 (centres undefined)	ABHD5 PLIN5 PPI 78 | ABHD5 PLIN5 conf inactive | HNF4 counter 80
O=C(C1CCCN1S(=O)(=O)c1ccc([N+](=O)[O-])cc1)N1CCc2ccccc2C1 (centres undefined)	none (no result: core dimer inh, NadD block, ABHD5 PLIN5 PPI)
CC1CCN(S(=O)(=O)c2ccc(NC(=O)Cn3nnc(-c4ccccc4)n3)cc2)CC1	ABHD5 PLIN5 PPI 26 | ABHD5 PLIN5 conf 53 | HNF4 counter inactive
O=C1/C(=C/c2cccnc2)CCc2c1[nH]c1ccccc21	none
CCC(c1ccccc1)c1noc(CCN(CC)CC)n1 (centres undefined)	ABHD5 PLIN5 PPI 60 (no result: core dimer inh) | ABHD5 PLIN5 conf 73 | HNF4 counter 32
CCOC(=O)N1CCN(C(=O)C2CCN(C(=O)c3ccccc3C)CC2)CC1	ABHD5 PLIN5 PPI 26 (no result: core dimer inh) | ABHD5 PLIN5 conf 38 | HNF4 counter 91
OCCNc1nc(-c2ccccc2)c2cc(Br)ccc2n1	none
COc1ccc(N2CCN(C(=O)c3ccc4c(c3)NC(=O)C(CSCc3cccc(F)c3)N4)CC2)cc1 (centres undefined)	none (no result: rCAG binder, NadD block, ABHD5 PLIN5 PPI)
CCOC(=O)c1c(-c2ccc(C)o2)csc1NC(=O)CN(C)CC(=O)Nc1ccc(C)cc1	ABHD5 PLIN5 PPI 26 | ABHD5 PLIN5 conf inactive | HNF4 counter 53
NS(=O)(=O)c1ccc(N2CCCCCC2)c([N+](=O)[O-])c1	ABHD5 PLIN5 PPI 74 | ABHD5 PLIN5 conf inactive | HNF4 counter 13
NC1=[N+](Cc2ccccc2)C(Cc2ccccc2)C2C(=C3CCCCC3n3c(=O)n(-c4ccccc4)c(=O)n32)N1 (centres undefined)	none (no result: core dimer inh, NadD block, ABHD5 PLIN5 PPI)
Cc1sc2ncnc(N3CCC(C(=O)NCC(=O)Nc4ccc(F)c(F)c4)CC3)c2c1C	none
CCCCCCC12C(=Cc3cc4c(cc31)OCCO4)c1cc(OC)c(OC)cc1C(CC(=O)OC)N2C(=O)OC (centres undefined)	none (no result: core dimer inh, NadD block, ABHD5 PLIN5 PPI)
CC1C/C(=C\c2cccnc2)C(=O)/C(=C/c2cccnc2)C1 (centres undefined)	ABHD5 PLIN5 PPI 91 | ABHD5 PLIN5 conf 100 | HNF4 counter 93
CO[C@H]1C=CO[C@@]2(C)Oc3c(C)c(O)c4c(O)c(c5c(c4c3C2=O)NC2(CCN(CC(C)C)CC2)N=5)=NC(=O)C(C)=CC=C[C@H](C)[C@H](O)[C@@H](C)[C@@H](O)[C@@H](C)[C@H](OC(C)=O)[C@@H]1C	none (no result: rCAG binder, NadD block, ABHD5 PLIN5 PPI)
CCCCN(C)c1c(C)nc2ccc(C(=O)N3CCN(C(C)=O)CC3)cn12	none (no result: core dimer inh)
O=C(O)CCC(=O)Nc1sc2c(c1C(=O)Nc1ccccc1)CCCCC2	ABHD5 PLIN5 PPI 24 | ABHD5 PLIN5 conf inactive | HNF4 counter inactive
Cc1onc(-c2ccccc2)c1C(=O)Nc1sc2c(c1C#N)CCC(C)C2 (centres undefined)	none
